The list is not random: actives were taken first. Their share in the collection is about 5.3%.
Calb FLC: C. albicans growth modulation with fluconazole; C. albicans CaCi-2 (fluconazole-resistant clinical isolate) + fluconazole, Alamar Blue growth, 48 h; growth inhibition, % (test concentration not listed); actives 0.57% (n = 300,000); AID 1979;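 active means growth inhibition above about 58% in most replicates, limit read from the data, passing the limit was not always enough; inconclusive means exactly half the replicates above a set limit; inactive means most replicates below a set limit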;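 further: all wells also contain fluconazole at 8 µg/ml as a sub-toxic cotreatment; 0% = median of DMSO wells and 100% = median of geldanamycin control wells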
Beta apoptosis: beta cell apoptosis inhibition. INS-1E cytokine-induced death, ATP luminescence, 48 h; percent of positive-control rescue, neutral wells zero. protection from apoptosis, % (no concentration beside the values). actives 0.8% (n = 300,000). AID 435005;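 active means Every replicate reaches about 75%, or at least half do and their mean reaches it too, limit read from the data; inconclusive means At least half of replicates reach the limit but their mean does not; inactive means Under half of replicates reach the limit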;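 further: 0% = cytokine-treated negative control wells and 100% = positive control rescue; higher means more ATP so stronger rescue from cytokine killing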
CSC inhib: cancer stem cell inhibition; cancer stem cell-like cells viability, luminescence; inhibition, % at 7.5 µM; actives 1.1% (n = 300,000); AID 2717; in the data active means inhibition above about 75%; inconclusive means no clear call, values can overlap the other calls; tested in HMLE shEcad cells
Mdm2 MdmX PPI: inhibitors of human Mdm2/MdmX interaction; actives 3% (n = 330,000); SaOS-2 split-luciferase Mdm2/MdmX complementation, luminescence; AID 485346; O15151+Q00987; inhibition, % at 8 µM;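 active means inhibition of at least 50% at 8 µM in the primary screen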
Target sequence (O15151 whole entry, looked up): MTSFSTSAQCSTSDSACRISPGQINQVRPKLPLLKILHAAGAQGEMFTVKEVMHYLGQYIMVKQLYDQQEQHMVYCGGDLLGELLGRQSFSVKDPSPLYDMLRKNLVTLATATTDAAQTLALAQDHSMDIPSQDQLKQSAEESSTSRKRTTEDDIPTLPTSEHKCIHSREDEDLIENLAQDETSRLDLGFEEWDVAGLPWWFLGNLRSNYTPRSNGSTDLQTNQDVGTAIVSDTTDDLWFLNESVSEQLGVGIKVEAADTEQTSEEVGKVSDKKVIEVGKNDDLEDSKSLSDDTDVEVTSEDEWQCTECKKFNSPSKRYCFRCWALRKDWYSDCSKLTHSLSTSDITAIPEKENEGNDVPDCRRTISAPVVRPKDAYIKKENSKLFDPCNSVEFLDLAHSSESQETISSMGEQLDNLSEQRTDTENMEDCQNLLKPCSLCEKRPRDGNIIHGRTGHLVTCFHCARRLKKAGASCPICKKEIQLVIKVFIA
Target sequence (Q00987 whole entry, looked up): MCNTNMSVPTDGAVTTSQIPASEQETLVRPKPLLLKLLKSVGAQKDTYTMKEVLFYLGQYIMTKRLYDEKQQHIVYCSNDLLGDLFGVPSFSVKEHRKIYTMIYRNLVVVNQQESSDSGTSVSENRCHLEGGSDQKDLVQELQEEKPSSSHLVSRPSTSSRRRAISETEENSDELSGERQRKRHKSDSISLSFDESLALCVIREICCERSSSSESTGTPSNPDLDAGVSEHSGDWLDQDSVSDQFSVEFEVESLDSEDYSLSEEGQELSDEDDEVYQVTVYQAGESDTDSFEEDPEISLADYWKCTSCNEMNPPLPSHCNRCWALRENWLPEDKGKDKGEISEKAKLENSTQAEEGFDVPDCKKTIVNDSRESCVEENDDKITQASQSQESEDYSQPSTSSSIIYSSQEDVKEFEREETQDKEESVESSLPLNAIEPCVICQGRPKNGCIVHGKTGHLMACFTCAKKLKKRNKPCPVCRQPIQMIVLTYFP
T cruzi repl: T. cruzi replication inhibition; T. cruzi beta-gal in NIH3T3, luminescence, 90 h; actives 1.4% (n = 300,000); inhibition, % (concentration not given with the values); AID 1885;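 active means mean inhibition across valid replicates above about 55%, limit read from the data; inconclusive means mean below that limit but half or more replicates reach it; inactive means mean below it, under half of replicates reach it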;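 further: signal also drops with host cell toxicity which is not excluded here; 0% = plate median of DMSO wells and 100% = zero luminescence signal; higher percent means less beta-gal luminescence so fewer parasites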
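Assay system: NIH/3T3 fibroblasts plus reporter T. cruzi. Amount: NIH/3T3 cells, 5,000 per well. Buffer or medium: DMEM, 2% fetal bovine serum. Doses: compound pinned at 50 nL/well, DMSO. Schedule: ≥90 h infection period, 3 h prior cell attachment. Signal: luminescent β-galactosidase signal after 60 min lysis. Read-out: parasite load inhibition, %.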
NLRP3 yeast inh: blocks the NALP3 inflammasome reconstituted in yeast; inhibition, % at 10 µM; AID 2825; Yeast reconstituted NLRP3/ASC/caspase-1, beta-gal luminescence, 24 h; actives 0.39% (n = 330,000);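 active means inhibition of 50% or more; inactive means inhibition below 50%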;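 further: plate controls were induced DMSO wells for no effect and uninduced yeast grown without galactose for full effect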
Mdm2-MdmX conf: human Mdm2/MdmX binding inhibition, confirmed. luminescent assay. inhibition, % at 8 µM. AID 489028. shares compounds with Mdm2 MdmX PPI. actives 55% (n = 10,000); in the data active means inhibition above about 40%
Full FLuc ctr: inhibits full-length luciferase, flagging false Mdm2/MdmX hits | shares compounds with Mdm2 MdmX PPI | SaOS-2 full-length luciferase counterscreen, luminescence | inhibition, % at 8 µM | actives 77% (n = 6,200);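 active means mean inhibition at 8 µM reaching about 37%, which flags the compound as non-specific, limit read from the data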;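 further: p53-null SaOS-2 cells with luciferase driven by a doxycycline-inducible promoter; compound on cells about two nights before reading with doxycycline added after day one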
* = called active by the depositor; ? = inconclusive; . = no result shown; + = active, no number.

SMILES	Calb FLC	Beta apoptosis	CSC inhib	Mdm2 MdmX PPI	T cruzi repl	NLRP3 yeast inh	Mdm2-MdmX conf	Full FLuc ctr
Clc1ccc(-[n+]2c(-c3cccc(Br)c3)[nH]c3nc4ccccc4nc32)cc1	1	40	-1	61*	19	21	15	.
Oc1ccccc1N=Nc1nc(-c2ccccc2)c(-c2ccccc2)[nH]1	1	86*	.	87*	63*	21	86*	50*
CCN(CC)c1ccc(/C=N/NC(=O)c2c(Cl)cnn2C)c(O)c1	4	95*	-6	71*	54	18	81*	27
Cc1ccc(S(=O)(=O)CCC(=O)N(CCN2CCOCC2)c2nc3ccccc3s2)cc1	3	.	-5	-18	-19	13	.	.
COc1ccc(-c2oc(NC(=O)CCl)c(C#N)c2-c2ccc(OC)cc2)cc1	-5	1	3	98*	20	21	65*	55*
Cc1ccc(-c2nc3ccccc3c(=O)n2O)cc1	5	-1	-4	11	6	48	.	.
COc1cc(CNCCc2c[nH]c3ccccc23)ccc1OCc1ccc(F)cc1	?	31	+	99*	53	40	59*	57*
CC1=NN(c2nc(-c3ccc(C)cc3)cs2)C(=O)C1N=Nc1ccccc1O (centres undefined)	3	29	55	72*	55*	24	80*	32
Cc1nn(Cc2c(Cl)cccc2Cl)c(C)c1NC(=O)c1sc2ccccc2c1Cl	-3	46	-3	53*	17	13	14	.
CCN(C(=O)c1ccnc(C(C)(C)C)c1)c1ccccc1	11	-3	7	-1	-5	18	.	.
c1ccc(Nc2scc(-c3ccccc3)[n+]2Cc2ccco2)cc1	-10	0	9	-105	-14	19	.	.
CC(=O)OCC1O[C@@H](O[C@@H]2C[C@H]3C(C)(C)[C@H](OC(C)=O)CC[C@]3(C)[C@H]3CC[C@]45C[C@]4(CC[C@H]5[C@@H](C)C[C@@H](O)[C@H](O)C(C)(C)O)[C@@]32C)[C@H](O)[C@@H](O)[C@@H]1O (some centres undefined)	14	111*	102*	93*	43	1	13	.
CN1CCN(C(=O)CCN2C(=O)/C(=C\c3ccc(Cl)cc3Cl)SC2=S)CC1	14	-56	43	41	27	20	.	.
CCN(CC)C(=O)CSc1nc(N)c2c3c(sc2n1)CC(C)CC3 (centres undefined)	-3	-2	-12	24	13	13	.	.
O=[N+]([O-])c1ccc(Cl)c(S(=O)(=O)Nc2ccc(-c3ccc(N4CCCC4)nn3)cc2)c1	6	-1	7	37	6	17	.	.
Cc1ccc2nc(N3CCN(c4cccc(C)c4C)CC3)c3nnnn3c2c1	-4	.	17	-9	-7	-5	.	.
CN(C)S(=O)(=O)c1cccc(NC(=O)c2cc([N+](=O)[O-])ccc2N2CCCCC2)c1	.	1	-2	11	.	16	.	.
Cc1ccc(C(NC(=O)C(C)C)c2cc([N+](=O)[O-])c3cccnc3c2O)cc1 (centres undefined)	-7	61	144*	57*	7	22	51*	44*
COc1cc(C(=O)Nc2nc(-c3ccc(Cl)cc3)c(C)s2)ccc1OCC(=O)Nc1ccc(F)cc1	-5	12	56	78*	34	22	66*	71*
CCN1/C(=C/c2ccc3cc(C)ccc3[n+]2CC)Sc2cc(C)c(C)cc21	.	.	.	81*	.	24	85*	39*
CCOC(=O)c1sc(NC(=S)NC(=O)c2ccccc2)c(C(=O)OCC)c1C	3	19	-6	85*	-9	8	26	.
COc1ccc(NC(=O)COc2cccc(C(F)(F)F)c2)cn1	-2	.	-6	-13	-5	34	.	.
COC(=O)COc1ccc(NC(=O)C(c2ccccc2)c2ccccc2)cc1	-1	-3	20	-2	-17	12	.	.
COC(=O)c1ccc(/C=C2/SC(=S)N(CCC(=O)N3CCOCC3)C2=O)cc1	-16	-20	.	12	-14	27	.	.
O=C(N/N=C/c1ccc(Cl)c([N+](=O)[O-])c1)c1cc(-c2ccccc2)nc2ccccc12	11	3	96*	100*	4	0	8	.
SMILES	Calb FLC	Beta apoptosis	CSC inhib	Mdm2 MdmX PPI	T cruzi repl	NLRP3 yeast inh	Mdm2-MdmX conf	Full FLuc ctr
COc1ccc(C)cc1NCc1cc(=O)oc2cc(-c3ccccc3)c(O)cc12	-2	0	39	16	-10	23	.	.
c1ccc2c(c1)CCc1ccccc1C2=C1CCNCC1	-2	-10	18	67*	4	23	49*	73*
Cc1ccc(S(=O)(=O)N2CCN(c3ccc(N4CCOCC4)nn3)CC2)cc1[N+](=O)[O-]	-16	.	-8	-17	-6	5	.	.
CCOC(=O)/C(C#N)=C\c1cc(C)n(-c2ccccc2)c1C	21	-4	-3	56*	4	2	79*	155*
Cc1onc(-c2ccccc2)c1C(=O)Nc1ncc([N+](=O)[O-])s1	53	66	48	73*	12	25	38	59*
CNC(=S)N/N=C1\C(=O)c2cccc3cccc1c23	-1	6	40	87*	47	18	17	.
Cc1ccc(N(Cc2cc(=O)[nH]c3ccccc23)C(=O)CCl)c(C)c1	32	-53	48	100*	22	-5	100*	54*
CCOc1ccc(CN2CCN(Cc3cnn(CC)c3C)CC2CCO)cc1 (centres undefined)	-8	-4	20	14	26	14	.	.
O=C(NCc1ccccc1F)C(=O)NCC1CCCN1S(=O)(=O)c1cccs1 (centres undefined)	-2	-5	-16	5	10	6	.	.
Cc1ccc(S(=O)(=O)N/N=C/c2cccs2)cc1	3	-5	-6	1	-1	3	.	.
O=C(CNC(=O)c1ccc(Cl)cc1)c1ccc(Cl)cc1	0	0	-14	-12	4	10	.	.
Cc1ccc(S(=O)(=O)Nc2ccc3c4c(cccc24)CC3)c(C)c1	-10	10	52	71*	14	-5	60*	53*
Cc1cccc2c1OCC/C2=N\NC(=O)COc1ccccc1Cl	1	9	-4	-59	0	11	.	.
C/C(=C\c1ccccc1)C(=O)c1c(C)cc(C)[nH]c1=O	?	5	.	58*	-22	15	-4	.
COc1ccccc1Nc1nc(N)nc(CSC(=S)N2CCC(C)CC2)n1	13	0	19	7	37	-13	.	.
CCOc1ccccc1NC(=O)CCNS(=O)(=O)c1cccc2nsnc12	-1	0	-15	0	4	17	.	.
Nc1nonc1-c1noc(N2CCOCC2)n1	18	-6	-8	9	.	5	.	.
CC(C)CNC(=S)NC(=O)c1csc([N+](=O)[O-])c1	-1	-9	-6	-2	6	-9	.	.
Nc1nc(N)nc(-c2ccccc2)n1	-10	-3	7	-14	-6	2	.	.

From PubChem
